Measurements from different studies.
Each line is one published result; the experiments were not run side by side.
Organism: Plasmodium falciparum
Observed: parasite growth

SMILES | method | strain | time | setting | quantity | result
COc1cc(/C=C2\CCC/C(=C\c3ccc(O)c(OC)c3)C2=O)ccc1O | – | K1 | – | drug-resistant strain, blood stage | EC50 | 1300 nM
C[C@@H]1CC[C@H]2[C@@H](C)C(=O)O[C@@H]3O[C@@]4(C)CC[C@@H]1[C@]32OO4 | – | NF54 | – | blood stage | IC50 | 11.2 nM
N=C(CC(O)c1cc2c(F)cc(F)cc2c2cc(C(F)(F)F)ccc12)Nc1ccc(-c2ccc(F)cc2)cc1 (stereo not shown) | ELISA | 3D7 DD2 | – | blood stage | IC50 | ~5 nM
N=C(N)N/N=C/c1c(Cl)cccc1Cl | – | DD2 | – | drug-resistant strain, blood stage | IC50 | 1310 nM
N=C(CC(O)c1cc2c(F)cc(F)cc2c2cc(C(F)(F)F)ccc12)Nc1cc(F)c(F)c(F)c1 (stereo not shown) | ELISA | 3D7 | 72 h | blood stage | IC50 | 8.7 nM
COc1cc(C=C(C(=O)/C=C/c2ccc(O)c(OC)c2)C(=O)/C=C/c2ccc(O)c(OC)c2)ccc1O | – | K1 | – | drug-resistant strain, blood stage | EC50 | 18800 nM
CC(=O)[C@@]1(O)[C@H](O)C[C@H]2[C@@H]3CCC4=CC(=O)CC[C@]4(C)[C@H]3CC[C@@]21C | – | DD2 | – | drug-resistant strain, blood stage | IC50 | 617 nM
CCN1CCN(Cc2ccc(Nc3nc4ccc(Oc5ccnc(NC(=O)C6CCN(C)CC6)c5)cc4n3C)cc2C(F)(F)F)CC1 | flow cytometry | DD2 | 72 h | blood stage | IC90 | 166 nM
COc1cc(/C=C/C(=O)C(=Cc2ccc([N+](=O)[O-])cc2)C(=O)/C=C/c2ccc(O)c(OC)c2)ccc1O | – | K1 | – | drug-resistant strain, blood stage | EC50 | 9100 nM
CCCCCCCCNC(C)C(O)c1ccc(SC(C)C)cc1 (stereo not shown) | – | K1 | – | drug-resistant strain, blood stage | IC50 | 5.1 nM
N=C(CC(O)c1cc2c(F)cc(F)cc2c2cc(C(F)(F)F)ccc12)N1CCC(F)(F)CC1 (stereo not shown) | ELISA | 3D7 | 72 h | blood stage | IC50 | 14.4 nM
COc1cc(/C=C/c2cc(/C=C/c3ccc(O)c(OC)c3)n(-c3ccc(Cl)cc3Cl)n2)ccc1O | – | K1 | – | drug-resistant strain, blood stage | EC50 | 25900 nM
N=C(CC(O)c1cc2c(F)cc(F)cc2c2cc(C(F)(F)F)ccc12)Nc1ccc(N2CCC(F)(F)CC2)cc1 (stereo not shown) | ELISA | 3D7 | 72 h | blood stage | IC50 | 33.6 nM
COc1cc(/C=C/C(=O)C(=Cc2ccccc2)C(=O)/C=C/c2ccc(O)c(OC)c2)ccc1O | – | K1 | – | drug-resistant strain, blood stage | EC50 | 17100 nM
N=C(CC(O)c1cc2c(F)cc(F)cc2c2cc(C(F)(F)F)ccc12)Nc1cccc(F)c1 (stereo not shown) | ELISA | 3D7 DD2 | – | blood stage | IC50 | ~2 nM
CO[C@H]1/C=C/O[C@@]2(C)Oc3c(C)c(O)c4c(O)c(c(/C=N/N5CCN(C)CC5)c(O)c4c3C2=O)NC(=O)/C(C)=C\C=C\[C@H](C)[C@H](O)[C@@H](C)[C@@H](O)[C@@H](C)[C@H](OC(C)=O)[C@@H]1C | – | K1 | – | drug-resistant strain, blood stage | IC50 | 33 nM
COc1cc(/C=C/c2cc(/C=C/c3ccc(O)c(OC)c3)n(-c3cccc([N+](=O)[O-])c3)n2)ccc1O | – | K1 | – | drug-resistant strain, blood stage | EC50 | 16700 nM
CCN(CC)CCCC(C)Nc1ccnc2cc(Cl)ccc12 (stereo not shown) | – | DD2 | – | drug-resistant strain | IC50 | 76.8 nM
N=C(CC(O)c1cc2c(F)cc(F)cc2c2cc(C(F)(F)F)ccc12)Nc1ccc(Br)c(F)c1 (stereo not shown) | ELISA | 3D7 | 72 h | blood stage | IC50 | 5.3 nM
